# Only some compounds are listed: those with a hit (about 2.6% of all), similar ones and a draw of the others.
# OX1R antag-1 – antagonists of human orexin 1 receptor (OX1R); Orexin/Hypocretin receptor type 1 (Homo sapiens), O43613; OX1R-expressing cells, FRET antagonist read-out; inhibition, % at 6.6 µM; 330,000 compounds, 1.8% hits; AID 485270, 2010; in the data active means inhibition mostly above about 38%, no sharp cut-off; inactive means mostly below about 40%;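 further: 0% = agonist challenge alone and 100% = reference antagonist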
# Target sequence (O43613 whole entry, looked up): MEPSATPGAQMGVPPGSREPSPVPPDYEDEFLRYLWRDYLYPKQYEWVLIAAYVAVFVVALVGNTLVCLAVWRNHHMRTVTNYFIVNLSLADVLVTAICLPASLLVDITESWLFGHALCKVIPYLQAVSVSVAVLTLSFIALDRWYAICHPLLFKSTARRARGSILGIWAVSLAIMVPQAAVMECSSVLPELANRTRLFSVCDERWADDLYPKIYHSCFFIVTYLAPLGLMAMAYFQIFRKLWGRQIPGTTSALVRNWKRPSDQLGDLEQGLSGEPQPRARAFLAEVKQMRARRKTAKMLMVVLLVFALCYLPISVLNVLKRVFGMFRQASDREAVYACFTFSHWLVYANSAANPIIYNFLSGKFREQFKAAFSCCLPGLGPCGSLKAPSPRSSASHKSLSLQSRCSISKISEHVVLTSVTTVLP
# CHO parental Ca – ATP-evoked calcium signal inhibitors, parental CHO, primary screen, counter-screen for OX1R antagonist project, cell-based, fluorescence, Fluo-8 calcium dye; parental CHO-K1, ATP-induced calcium, Fluo-8 fluorescence; inhibition, % at 5.6 µM; 330,000 compounds, 0.63% hits; AID 463079, 2010;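 active means inhibition above that plate's mean sample inhibition plus 3 SD, cut at about 26% in these data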;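 further: 0% = ATP-challenged DMSO wells and 100% = DMSO wells without ATP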
#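 Test system: parental CHO cells; detection: calcium-sensitive Fluo-8 fluorescence; evaluation: percent inhibition of calcium signal; also added: ATP as calcium-mobilizing challenge; repeats: one well per compound; control set: ATP-challenged DMSO wells low, unchallenged DMSO wells high; compound: single nominal dose of 5.6 µM per compound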
# OXTR potentiator – human OXTR potentiators, primary screen, fluorescence, CHO-OTR cells, Fluo-8 calcium. activation, % at 3 µM. 320,000 compounds, 0.061% hits. Fluo-8 calcium fluorescence, potentiator mode; 0% = oxytocin EC15, 100% = EC100;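 active means activation above that plate's cutoff, the mean activation of tested compounds plus 3 SD, cut at about 6.6% in these data, passing the limit was not always enough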;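 further: 100% uses oxytocin at 75 nM as the full agonist control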
#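 System: human OTR in CHO cells; Also added: sub-maximal oxytocin, roughly EC15; Timing: compound 6 min at room temperature before oxytocin, 100 s read; Technique: Fluo-8 intracellular calcium fluorescence, ex 470-495, em 515-575 nm; Controls: oxytocin EC15 low and EC100 high; Replication: singlicate.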
# OXTR agonist – human OXTR agonists, primary screen, fluorescence, CHO-OTR cells, Fluo-8 calcium | Oxytocin receptor (Homo sapiens), P30559 | Fluo-8 calcium fluorescence; normalized: DMSO 0%, oxytocin 100% | 320,000 compounds, 0.32% hits | AID 2435, 2010 | activation, % at 3 µM;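 active means activation above the mean of all tested compounds plus 3 SD, cutoff set per screening run, cut at about 20% in these data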;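 further: peak over basal fluorescence ratio from a 100 s FLIPR kinetic read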
# OX1R antag-2 – OX1R (HCRTR1) antagonists, primary screen, fluorescence, CHO/OX1R cells, Fluo-8 calcium, orexin A; Fluo-8 calcium fluorescence; inhibition, % at 5 µM; 330,000 compounds, 0.43% hits; AID 434989, 2010;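 active means inhibition above its plate's threshold, mean inhibition of all tested compounds on the plate plus 3 SD, cut at about 37% in these data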;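 further: 0% = orexin A challenge wells and 100% = SB-334867-A antagonist wells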
# V1R ag counter – agonists of human V1a receptor, primary screen, counter-screen for OXTR agonist project, fluorescence, CHO-V1R cells | 320,000 compounds, 0.25% hits | AID 2797, 2010 | Vasopressin V1a receptor (Homo sapiens), P37288 | activation, % at 3 µM | Fluo-8 calcium fluorescence, agonist mode; 0% DMSO, 100% 3 nM vasopressin;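 active means activation above the mean activation of all tested compounds plus 3 SD, per screening run, cut at about 20% in these data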;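 further: signal is peak over basal fluorescence ratio across a 100 second FLIPR read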
# An asterisk follows results filed as active.
SMILES,OX1R antag-1,CHO parental Ca,OXTR potentiator,OXTR agonist,OX1R antag-2,V1R ag counter
Cc1cc(NC(=O)CNCC(c2ccccc2)N(C)C)c([N+](=O)[O-])cc1C (centres undefined),13.5,-27.0,-4.8,0.2,-35.9,-0.9
CN(C(=O)COC(=O)c1ccccc1NCc1ccco1)c1c(N)n(Cc2ccccc2)c(=O)[nH]c1=O,63.8*,-18.1,-6.0,-1.1,-10.1,-0.8
CCc1cccc(NS(=O)(=O)c2ccc3c(c2)NC(=O)C(C)S3)c1 (centres undefined),25.0,52.9*,-5.0,2.2,21.3,6.8
CCCN(CC(=O)Nc1ccccc1C)C(=O)C1CC(=O)N(c2ccc(CC)cc2)C1 (centres undefined),-0.2,-21.2,-4.4,-0.6,-21.9,0.9
Nc1nnc(CC(=O)N/N=C/c2ccc([N+](=O)[O-])cc2)s1,75.1*,-3.0,1.8,-0.3,3.4,-0.8
CCOC(=O)N1CCN(C(=O)CCCn2nnnc2CN2CCC(C)CC2)CC1,10.7,-3.3,-3.8,-0.1,-10.4,0.4
Cc1sc2ncnc(N3CCC(C(=O)NNC(=O)COc4ccc(Br)cc4)CC3)c2c1C,62.6*,-11.7,-16.9,5.7,-0.1,11.6
O=C(OCc1nnc(-c2ccc([N+](=O)[O-])cc2)o1)C1CCN(C(=O)c2ccc(F)cc2)CC1,38.5*,-13.8,-7.4,2.7,5.7,4.3
Cc1ccc2c(c1)C(=NC1CCCCC1)c1cc3ccccc3nc1-2,74.9*,-13.8,-6.2,-2.3,17.4,-0.5
O=C(Cc1n[nH]c(=O)c2ccccc12)NC(c1ccccc1)c1ccccc1,19.7,-20.8,-2.0,-0.3,-22.3,-0.8
CCC(NC(=S)NCc1ccc(F)cc1)c1ccc(C(C)C)cc1 (centres undefined),19.3,42.4*,-16.4,5.3,-2.5,10.5
CSCCC(NC(=O)c1ccc([N+](=O)[O-])cc1Cl)C(=O)OCC(=O)NC(=O)CN1CCCC1=O (centres undefined),55.9*,-8.5,-10.3,1.2,-0.9,-0.9
COc1cc(/C=C2\SC(=S)N(c3cccnc3)C2=O)ccc1O,16.8,27.1,-10.3,24.3*,29.7,26.4*
CC[C@@]1(C(=O)OC)N[C@H](CN(C)S(=O)(=O)c2ccc(OC(F)(F)F)cc2)[C@@H]2C(=O)N(C)C(=O)[C@@H]21,0.5,-14.9,-1.3,0.8,-26.7,-0.5
Cc1nc(-c2ccccc2)nn1-c1ccc([N+](=O)[O-])cc1,13.2,-0.8,2.3,-1.9,-20.8,-1.8
C#CCOCCOCCOCCNc1nc(N2CCN(C(=O)CCCCCCCCCCNC(=O)[C@H](CO)n3cc(CCCSC)nn3)CC2)nc(N2CCN(C(=O)CCCCCCCCCCNC(=O)[C@@H]([C@H](C)O)n3cc(C)nn3)CC2)n1,-6.6,0.8,-5.2,4.9,2.6,4.0
Cc1nc(C(F)(F)F)nc(Nc2ccc(N=Nc3ccccc3)cc2)c1C#N,4.5,9.4,-4.3,-1.1,4.7,-0.2
O=[N+]([O-])c1ccc2nc(/C=C/c3ccc(Cl)cc3)[nH]c2c1,76.6*,29.4*,-13.3,3.7,13.0,6.1
CC1(C)C[C@H]2C3=CCC4[C@@]5(C)CC[C@H](O)[C@](C)(CO)C5CC[C@@]4(C)[C@]3(C)CC[C@@]2(C)[C@H](O)[C@@H]1O (some centres undefined),4.7,-1.5,-4.8,1.1,-5.3,1.1
COc1cc(OC)cc(C(=O)N=c2sc3ccccc3n2C)c1,60.1,-14.0,-6.2,-0.1,-15.0,0.4
O=C(Oc1cccc(C(=S)N2CCOCC2)c1)c1cccc([N+](=O)[O-])c1,17.2,-11.7,-9.8,0.7,-18.9,1.2
COc1ccc2cc(C(=O)NCc3ccco3)c(=O)oc2c1,48.4,1.3,-13.5,-0.5,-6.1,1.2
CCOC(=O)c1c(C)oc2c1c(CN1CCN(C(=O)OCC)CC1)c(O)c1ccccc12,69.8*,-14.6,-7.7,-1.0,1.4,-0.5
CCOC(=O)C1=CC[C@H]2c3c(c4ccccc4n3C)C[C@H]1N2C,5.5,-11.8,-5.2,3.0,-3.9,1.2
CCC(=O)N/N=C/c1ccc(-c2ccc([N+](=O)[O-])cc2)o1,42.2,0.8,-6.9,0.3,-6.5,0.0
CSc1ncccc1C(=O)Nc1ccccc1N1CCOCC1,1.1,-6.4,-3.8,-0.3,-1.3,0.4

# Source: PubChem
